# In ChEMBL document CHEMBL1155247, “SAR and biological evaluation of SEN12333/WAY-317538: Novel alpha 7 nicotinic acetylcholine receptor agonist” (Bioorg Med Chem, 2009):
# Activity calls are given as the source filed them. The calls are words filed in the database; no cut-off is given here.
# Columns and labels:
# [1] = target: T1, Neuronal acetylcholine receptor subunit alpha-7 (Rattus norvegicus, UniProt Q05941); assay: Agonist activity at rat alpha7 nAChR expressed in rat GH4C1 cells assessed as calcium flux by FLIPR assay; assay type: functional, cell-based, GH4-C1
# T1 sequence (Q05941 whole entry): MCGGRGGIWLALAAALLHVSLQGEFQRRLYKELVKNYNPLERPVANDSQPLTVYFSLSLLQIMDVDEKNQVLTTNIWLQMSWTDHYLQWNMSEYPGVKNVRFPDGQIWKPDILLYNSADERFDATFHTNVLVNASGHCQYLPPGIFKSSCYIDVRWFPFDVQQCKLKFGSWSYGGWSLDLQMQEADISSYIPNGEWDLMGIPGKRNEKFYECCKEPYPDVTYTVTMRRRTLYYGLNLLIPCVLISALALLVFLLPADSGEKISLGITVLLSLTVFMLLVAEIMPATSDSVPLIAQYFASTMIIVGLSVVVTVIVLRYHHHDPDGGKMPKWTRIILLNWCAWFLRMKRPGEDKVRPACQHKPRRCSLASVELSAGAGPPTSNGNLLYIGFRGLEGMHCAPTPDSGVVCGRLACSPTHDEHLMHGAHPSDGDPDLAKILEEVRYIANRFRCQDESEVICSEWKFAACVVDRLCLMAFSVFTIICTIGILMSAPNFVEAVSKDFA
# Procedure, shortened: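 GH4C1 cells stably expressing rat α7, 1 × 10^5 cells/well, cultured 24 h. Loaded 40 min at 37 °C with 4 µM Fluo-4-AM in HBSS-20 mM HEPES pH 7.4 with probenecid. FLIPR calcium flux read after first compound addition (1 min at 1 s, then every 30 s for 10 min). MAX–MIN signal normalized to positive control; EC50 by sigmoidal variable-slope fit.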
# [2] = target: T1, Neuronal acetylcholine receptor subunit alpha-7; assay: Displacement of [3H]epibatidine from rat alpha7 nAChR expressed in rat GH4C1 cells; assay type: cell-based, GH4-C1
# Procedure, shortened: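 Membranes from GH4C1 cells expressing rat α7 were incubated with 5 nM [3H]-epibatidine in 50 mM HEPES pH 7.4 with KCl, NaCl and MgCl2, for 1 h at 23 °C. Nonspecific binding defined with 300 µM nicotine. Bound ligand separated by GF/B filtration with five washes in ice-cold buffer.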
# [3] = target: T2, 5-hydroxytryptamine receptor 3A (Homo sapiens) (UniProt P46098); assay: Activity at human 5HT3 receptor expressed in human HEK293 cells assessed as calcium flux by FLIPR assay
# T2 sequence (whole entry): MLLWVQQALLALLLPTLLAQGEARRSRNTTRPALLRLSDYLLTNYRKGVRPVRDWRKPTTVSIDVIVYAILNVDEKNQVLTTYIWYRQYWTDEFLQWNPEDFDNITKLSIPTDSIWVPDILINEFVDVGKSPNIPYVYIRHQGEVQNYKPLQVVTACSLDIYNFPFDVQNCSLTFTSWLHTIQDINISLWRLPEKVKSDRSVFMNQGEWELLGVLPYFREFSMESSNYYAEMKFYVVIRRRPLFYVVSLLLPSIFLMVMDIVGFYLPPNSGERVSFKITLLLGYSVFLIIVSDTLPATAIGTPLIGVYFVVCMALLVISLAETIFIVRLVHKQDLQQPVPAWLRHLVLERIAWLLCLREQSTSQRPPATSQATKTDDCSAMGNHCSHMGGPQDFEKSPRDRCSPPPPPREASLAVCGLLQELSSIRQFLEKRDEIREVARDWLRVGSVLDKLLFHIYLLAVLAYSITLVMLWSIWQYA
# [4] = target: Histamine H3 receptor (Homo sapiens) (UniProt Q9Y5N1); assay: Binding affinity to histamine H3 receptor expressed in HEK293 cells at 10 uM; assay type: cell-based
# Sequence of Histamine H3 receptor (Homo sapiens) (Q9Y5N1 whole entry): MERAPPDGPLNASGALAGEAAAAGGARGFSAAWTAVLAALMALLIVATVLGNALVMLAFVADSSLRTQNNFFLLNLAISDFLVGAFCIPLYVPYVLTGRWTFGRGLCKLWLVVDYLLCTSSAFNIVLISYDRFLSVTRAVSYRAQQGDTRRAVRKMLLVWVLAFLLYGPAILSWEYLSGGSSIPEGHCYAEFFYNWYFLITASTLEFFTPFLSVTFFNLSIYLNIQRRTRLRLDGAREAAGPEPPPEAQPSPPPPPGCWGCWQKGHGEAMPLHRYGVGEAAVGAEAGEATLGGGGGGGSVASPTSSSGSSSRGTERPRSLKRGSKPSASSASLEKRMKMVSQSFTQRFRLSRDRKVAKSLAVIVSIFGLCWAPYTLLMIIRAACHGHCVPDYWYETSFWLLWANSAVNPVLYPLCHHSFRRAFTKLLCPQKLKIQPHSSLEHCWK
# hERG (KCNH2) = hERG (KCNH2) (Homo sapiens, UniProt Q12809); assay: Inhibition of human ERG expressed in CHO cells at 1 uM; assay type: cell-based; conditions: CHO cells expressing human ERG
# Sequence of hERG (KCNH2) (Q12809 whole entry): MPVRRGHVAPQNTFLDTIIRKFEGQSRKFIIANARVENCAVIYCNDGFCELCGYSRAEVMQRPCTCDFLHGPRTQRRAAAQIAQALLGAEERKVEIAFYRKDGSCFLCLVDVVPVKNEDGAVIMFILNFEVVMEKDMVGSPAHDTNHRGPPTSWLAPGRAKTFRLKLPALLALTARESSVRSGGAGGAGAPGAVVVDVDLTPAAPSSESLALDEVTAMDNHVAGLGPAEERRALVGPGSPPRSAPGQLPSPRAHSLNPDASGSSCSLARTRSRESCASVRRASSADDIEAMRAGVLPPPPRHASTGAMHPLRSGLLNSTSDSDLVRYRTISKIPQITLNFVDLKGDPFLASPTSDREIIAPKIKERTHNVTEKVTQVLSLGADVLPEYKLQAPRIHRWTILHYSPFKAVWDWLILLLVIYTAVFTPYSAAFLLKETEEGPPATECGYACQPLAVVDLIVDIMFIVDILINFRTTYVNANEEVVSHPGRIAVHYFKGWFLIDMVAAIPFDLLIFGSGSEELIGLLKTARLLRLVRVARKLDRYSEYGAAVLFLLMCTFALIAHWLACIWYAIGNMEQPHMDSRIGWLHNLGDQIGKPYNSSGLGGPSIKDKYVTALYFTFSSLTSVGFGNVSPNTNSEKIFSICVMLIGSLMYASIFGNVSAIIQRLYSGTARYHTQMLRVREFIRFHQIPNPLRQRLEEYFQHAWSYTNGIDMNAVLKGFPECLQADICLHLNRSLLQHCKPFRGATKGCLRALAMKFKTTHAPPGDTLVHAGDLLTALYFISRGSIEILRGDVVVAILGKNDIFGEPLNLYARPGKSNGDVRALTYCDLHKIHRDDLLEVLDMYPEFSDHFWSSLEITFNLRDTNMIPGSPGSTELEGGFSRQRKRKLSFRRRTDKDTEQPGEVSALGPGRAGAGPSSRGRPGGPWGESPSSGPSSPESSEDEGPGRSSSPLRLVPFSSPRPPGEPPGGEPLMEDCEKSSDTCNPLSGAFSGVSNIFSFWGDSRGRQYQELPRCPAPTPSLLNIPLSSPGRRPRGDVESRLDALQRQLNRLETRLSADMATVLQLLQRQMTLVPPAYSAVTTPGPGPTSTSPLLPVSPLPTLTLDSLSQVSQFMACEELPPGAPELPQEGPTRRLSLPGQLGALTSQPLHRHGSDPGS
# Rattus norvegicus [5] = assay: Inhibition of scopolamine-induced immediate working memory deficit in Wistar rat at 1 to 10 mg/kg, ip after 48 hrs by novel-object recognition test; assay type: functional, organism-based
# [6] = target: T1, Neuronal acetylcholine receptor subunit alpha-7; assay: (§1) Activity at rat alpha7 nAChR expressed in rat GH4C1 cells by patch clamp technique; assay type: cell-based, GH4-C1
# Procedure, shortened: (§2)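 GH4C1 cells stably expressing rat α7 were pretreated with 0.5 mM Na-butyrate for 2 days. Whole-cell clamp at −60 mV; pipette contained K-gluconate, EGTA, ATP. Agonist or acetylcholine applied by fast perfusion in HBSS + 10 mM HEPES as 500 ms pulses at 10 s intervals, sampled at 1 kHz. Peak amplitude and charge measured; EC50 from concentration–response curves.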
# [7] = target: Neuronal acetylcholine receptor subunit alpha-7 (Rattus norvegicus) (UniProt Q05941); assay: as §1; assay type: cell-based; conditions: GH4-C1; procedure, shortened: as §2
# Sequence of Neuronal acetylcholine receptor subunit alpha-7 (Rattus norvegicus) (Q05941 whole entry): as the sequence (Q05941 whole entry) above
# Rattus norvegicus [8] = assay: Cognitive enhancing effect in Wistar rat assessed as minimized spontaneous decay of episodic memory at 3 mg/kg, ip after 24 hrs by novel-object recognition test
# Rattus norvegicus [9] = assay: Inhibition of MK-801-induced immediate working memory deficit in Long Evans rat at 1 to 10 mg/kg, ip after 48 hrs by novel-object recognition test
# [10] = Oral bioavailability in Wistar rat; assay type: ADME, organism-based; conditions: in vivo
# [11] = Ratio of drug level from brain to plasma in Wistar rat at 10 mg/kg, ip; assay type: ADME, organism-based; set-up: dose 10 mg/kg, route intraperitoneal
# Procedure, shortened: (§3)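 Male Wistar rats, 6–8 weeks, 200–250 g, given a single 10 mg/kg ip dose at time 0. Plasma and brain were sampled at 0, 0.5, 1 and 3 h. Plasma was protein-precipitated with acetonitrile containing internal standard. Brain was homogenized and extracted with methanol. Analysis by LC–MS/MS; detection limits 1 ng/mL plasma and 10 ng/g brain.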
# [12] = target: Neuronal acetylcholine receptor; alpha4/beta2 (Homo sapiens) (UniProt P17787+P43681); assay: Inhibition of alpha4beta2 nAChR at 10 uM; assay type: protein-complex assay
# [13] = target: Acetylcholine receptor; alpha1/beta1/delta/gamma (Homo sapiens) (UniProt P02708+P07510+P11230+Q07001); assay: Activity at alpha-1-beta-1-gamma-delta nAChR in human TE671 cells assessed as effect on membrane potential by FLIPR assay; assay type: cell-based; conditions: TE-671
# Procedure, shortened: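 TE671 rhabdomyosarcoma cells, as endogenous muscle nAChR, were plated at 5 × 10^4 cells/well 24 h before assay. Loaded with membrane-potential dye in HBSS for 60 min at rt, then read on FLIPR with 10 s baseline before compound addition. First-addition signal taken as SUM of fluorescence, normalized to 1 µM epibatidine. EC50 from sigmoidal variable-slope fit.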
# [14] = Cmax in Wistar rat at 10 mg/kg, ip; assay type: ADME, organism-based; set-up: dose 10 mg/kg, route intraperitoneal; conditions: in vivo; procedure, shortened: as §3
# [15] = Half life in Wistar rat at 10 mg/kg, ip; assay type: ADME, organism-based; set-up: dose 10 mg/kg, route intraperitoneal; conditions: in vivo; procedure, shortened: as §3
# Rattus norvegicus [16] = assay: AUC (last) in Wistar rat at 10 mg/kg, ip; assay type: ADME, organism-based, Plasma; set-up: time 0 - last, dose 10 mg/kg, route intraperitoneal; conditions: in vivo; procedure, shortened: as §3
SMILES,EC50 [1] [nM],also measured
CC(C)Oc1ccccc1-c1ccc(NC(=O)CCCCN2CCCCC2)cc1,240,
COc1ccc(N2CCN(CCCCNC(=O)c3ccc(-c4ccccn4)cc3)CC2)c(OC)c1,2840,
Cl.O=C(CCCCN1CCOCC1)Nc1ccc(-c2cccnc2)cc1,1650,Ki [2]: 260 nM; Selectivity ratio [3]: inactive; Activity [4]: Active; inhibition at 1 µM (hERG (KCNH2)): 6%; inhibition (Rattus norvegicus [5]): Active; EC50 [6]: 12000 nM; Emax [7]: 88%; Activity (Rattus norvegicus [8]): Active; inhibition (Rattus norvegicus [9]): Active; bioavailability [10]: 57%; Kp [11]: 2.5; inhibition [12]: 45%; Activity [13]: inactive; Cmax [14]: 244 ng/mL; half-life [15]: 48 min; AUC (Rattus norvegicus [16]): 347 ng·h/mL
COc1ccc(N2CCN(CCCCNC(=O)c3ccc(-c4ccccc4C)cc3)CC2)c(OC)c1,5770,
COc1ccc(N2CCN(CCCCNC(=O)c3ccc(-c4ccccc4OC)cc3)CC2)c(OC)c1,2910,
CCN(CC)C(=O)C1CCCN(CCCCC(=O)Nc2ccc(-c3cccnc3)cc2)C1 (stereo not drawn),> 30000,
O=C(CCCCN1CCCCC1)Nc1ccc2ncccc2c1,5070,
O=C(CCCCN1CCCCC1)Nc1ccc(-c2ccc(F)cc2F)cc1,160,
COc1ccc(N2CCN(CCCCNC(=O)c3ccc([N+](=O)[O-])cc3)CC2)c(OC)c1,> 30000,
COc1ccc(N2CCN(CCCCNC(=O)c3ccc(-c4ccccc4Cl)cc3)CC2)c(OC)c1,3110,
Cc1cccc(NC(=O)CCCCN2CCCCC2)c1,> 30000,
O=C(CCCCN1CCCCC1)Nc1ccc(Br)cc1,1350,
COc1ccc(N2CCN(CCCCNC(=O)c3ccc(Br)cc3)CC2)c(OC)c1,> 30000,
COc1ccc(N2CCN(CCCCNC(=O)c3ccc(-c4ccccc4)cc3)CC2)c(OC)c1,> 30000,
O=C(CCCCN1CCCCC1)Nc1ccc2c(c1)OCO2,10900,
O=C(CCCCN1CCCCC1)Nc1cccc(Br)c1,2070,
COc1ccc(N2CCN(CCCCNC(=O)c3ccc(-c4ccccc4F)cc3)CC2)c(OC)c1,6030,

# More lines, main results first:
EC50 [1] [nM],SMILES,also measured
120,CC(=O)Nc1cccc(-c2ccc(NC(=O)CCCCN3CCCCC3)cc2)c1,
2660,CC(=O)N1CCCN(CCCCC(=O)Nc2ccc(-c3cccnc3)cc2)CC1,
2470,COc1ccccc1N1CCN(CCCCC(=O)Nc2ccc(-c3cccnc3)cc2)CC1,
3560,CN1CCN(CCCCC(=O)Nc2ccc(-c3cccnc3)cc2)CC1,
530,O=C(CCCCN1CCCCC1)Nc1ccc(-c2cccnc2)cc1,
3270,CN(CCCCC(=O)Nc1ccc(-c2cccnc2)cc1)CCc1ccccn1,
540,O=C(CCCCN1CCCCCC1)Nc1ccc(-c2cccnc2)cc1,
90,NC(=O)c1cccc(-c2ccc(NC(=O)CCCCN3CCCCC3)cc2)c1,
2780,CC(=O)N1CCN(CCCCC(=O)Nc2ccc(-c3cccnc3)cc2)CC1,
990,CC(=O)c1cccc(-c2ccc(NC(=O)CCCCN3CCCCC3)cc2)c1,
